Values belong to the compound of their own block, whether it stands above or below them. The source made the active and inactive calls. The rule behind the calls is not given here.
Assays:
Myeloperoxidase [1] = target: T1, Myeloperoxidase (Homo sapiens, UniProt P05164); test: Inhibition of human PMN leukocytes MPO peroxidation activity using H2O2 as substrate preincubated for 10 mins followed by H2O2 addition and measured for 15 mins by amplex red reagent based assay
T1 sequence (P05164 whole entry): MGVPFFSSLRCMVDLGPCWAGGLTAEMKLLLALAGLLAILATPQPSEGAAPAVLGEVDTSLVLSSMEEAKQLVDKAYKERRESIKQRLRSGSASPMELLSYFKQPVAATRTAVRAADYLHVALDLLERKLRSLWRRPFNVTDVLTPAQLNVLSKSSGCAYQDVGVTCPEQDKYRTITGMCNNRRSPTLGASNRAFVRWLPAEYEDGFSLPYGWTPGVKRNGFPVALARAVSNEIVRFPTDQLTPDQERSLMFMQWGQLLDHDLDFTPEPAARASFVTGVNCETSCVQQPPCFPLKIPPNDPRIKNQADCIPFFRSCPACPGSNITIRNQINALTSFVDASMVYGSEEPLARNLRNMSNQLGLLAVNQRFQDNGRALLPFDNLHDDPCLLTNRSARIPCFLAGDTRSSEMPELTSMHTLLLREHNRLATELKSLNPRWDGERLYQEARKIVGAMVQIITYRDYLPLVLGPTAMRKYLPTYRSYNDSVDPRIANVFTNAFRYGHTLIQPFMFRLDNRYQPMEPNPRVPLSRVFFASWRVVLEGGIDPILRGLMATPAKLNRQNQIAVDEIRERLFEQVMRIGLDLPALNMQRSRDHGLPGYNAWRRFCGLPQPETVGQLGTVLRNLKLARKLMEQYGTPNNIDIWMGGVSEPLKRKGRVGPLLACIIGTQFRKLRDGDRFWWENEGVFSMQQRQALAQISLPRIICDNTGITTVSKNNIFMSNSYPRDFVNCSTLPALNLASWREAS

Myeloperoxidase [2] = target: T1, Myeloperoxidase; test: Inhibition of human PMN leukocytes MPO chlorination activity using H2O2 as substrate preincubated for 10 mins followed by H2O2 addition and measured for 15 mins in presence of NaCl by aminophenyl fluorescein based assay
[3] = Half life in pH 1 solution; format: physicochemical
[4] = AUC in mouse at 3 mg/kg, po after 8 hrs; format: ADME, organism-based; design: dose 3 mg/kg, time < 8 hr, route oral; details: in vivo
[5] = target: T2, Methylated-DNA--protein-cysteine methyltransferase (Homo sapiens, UniProt P16455); test: Inhibition of recombinant human N-terminal His-tagged MGMT (1 to 207 residues) expressed in Escherichia coli using O-6-benzylguanine as substrate after 30 mins by LC-MS analysis; details: 0.5 h
T2 sequence (P16455 whole entry): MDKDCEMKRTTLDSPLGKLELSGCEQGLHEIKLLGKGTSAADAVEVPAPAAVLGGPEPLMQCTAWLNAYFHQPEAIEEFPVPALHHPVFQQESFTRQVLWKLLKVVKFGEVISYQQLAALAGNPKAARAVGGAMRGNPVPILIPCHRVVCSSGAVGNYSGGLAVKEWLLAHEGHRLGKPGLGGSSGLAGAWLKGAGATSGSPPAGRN

Eosinophil peroxidase = target: T3, Eosinophil peroxidase (Homo sapiens, UniProt P11678); test: Inhibition of human EPX bromination activity assessed as reduction in H2O2 catalyzed 3-bromo tyrosine formation from tyrosine and potassium bromide preincubated for 10 mins followed by tyrosine/potassium bromide/H2O2 addition measured after 15 mins by RP-UPLC analysis
T3 sequence (P11678 whole entry): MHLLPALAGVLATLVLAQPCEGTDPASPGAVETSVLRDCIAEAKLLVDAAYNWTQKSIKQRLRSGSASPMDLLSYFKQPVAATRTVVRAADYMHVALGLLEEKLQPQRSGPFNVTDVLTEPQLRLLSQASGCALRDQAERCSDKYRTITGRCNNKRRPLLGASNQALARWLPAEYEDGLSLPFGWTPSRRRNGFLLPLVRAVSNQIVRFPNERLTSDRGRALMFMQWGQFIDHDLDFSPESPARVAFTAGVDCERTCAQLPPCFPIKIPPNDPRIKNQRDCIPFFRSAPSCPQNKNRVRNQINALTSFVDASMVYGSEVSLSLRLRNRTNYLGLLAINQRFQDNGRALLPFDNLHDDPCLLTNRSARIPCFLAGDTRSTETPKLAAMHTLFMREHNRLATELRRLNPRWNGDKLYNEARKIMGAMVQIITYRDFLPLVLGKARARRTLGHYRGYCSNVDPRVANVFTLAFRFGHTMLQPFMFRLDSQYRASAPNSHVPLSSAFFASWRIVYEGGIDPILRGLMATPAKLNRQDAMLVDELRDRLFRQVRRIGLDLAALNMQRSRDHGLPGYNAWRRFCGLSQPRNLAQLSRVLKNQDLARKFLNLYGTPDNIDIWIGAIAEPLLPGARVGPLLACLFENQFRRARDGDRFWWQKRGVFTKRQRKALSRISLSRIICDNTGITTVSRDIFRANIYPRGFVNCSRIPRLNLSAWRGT

Thyroid peroxidase = target: T4, Thyroid peroxidase (Homo sapiens, UniProt P07202); test: Inhibition of human TPO assessed as reduction in H2O2 catalyzed 3,5-iodo tyrosine formation from 3-iodotyrosine and potassium iodide preincubated for 10 mins followed by tyrosine/potassium bromide/H2O2 addition measured after 15 mins
T4 sequence (P07202 whole entry): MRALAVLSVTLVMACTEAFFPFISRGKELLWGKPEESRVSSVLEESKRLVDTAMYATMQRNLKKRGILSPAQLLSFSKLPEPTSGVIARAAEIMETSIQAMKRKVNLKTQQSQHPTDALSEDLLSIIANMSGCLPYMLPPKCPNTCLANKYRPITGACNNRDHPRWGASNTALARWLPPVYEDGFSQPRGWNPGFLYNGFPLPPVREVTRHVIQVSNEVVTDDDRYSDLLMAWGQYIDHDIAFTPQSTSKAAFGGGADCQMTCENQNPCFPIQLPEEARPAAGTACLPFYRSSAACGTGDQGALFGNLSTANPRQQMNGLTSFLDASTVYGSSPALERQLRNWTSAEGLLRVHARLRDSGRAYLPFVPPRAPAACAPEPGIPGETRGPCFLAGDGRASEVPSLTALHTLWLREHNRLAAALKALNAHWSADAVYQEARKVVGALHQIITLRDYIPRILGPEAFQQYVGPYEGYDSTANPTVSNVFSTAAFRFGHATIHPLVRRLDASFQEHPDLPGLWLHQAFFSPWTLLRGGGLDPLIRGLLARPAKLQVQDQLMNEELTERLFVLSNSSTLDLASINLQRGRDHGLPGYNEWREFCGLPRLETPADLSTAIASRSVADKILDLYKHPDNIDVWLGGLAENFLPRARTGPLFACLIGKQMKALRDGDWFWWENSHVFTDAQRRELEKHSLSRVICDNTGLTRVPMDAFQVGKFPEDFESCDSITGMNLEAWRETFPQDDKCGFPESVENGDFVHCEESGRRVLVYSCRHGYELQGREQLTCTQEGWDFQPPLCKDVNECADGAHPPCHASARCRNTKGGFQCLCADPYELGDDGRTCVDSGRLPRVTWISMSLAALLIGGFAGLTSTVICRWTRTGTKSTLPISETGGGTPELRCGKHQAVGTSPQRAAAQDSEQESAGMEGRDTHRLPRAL

Lactoperoxidase = Lactoperoxidase (Homo sapiens, UniProt P22079); test: Inhibition of human LPO assessed as reduction in H2O2 catalyzed 3,5-iodo tyrosine formation from 3-iodotyrosine and potassium iodide preincubated for 10 mins followed by tyrosine/potassium bromide/H2O2 addition measured after 15 mins
Sequence of Lactoperoxidase (P22079 whole entry): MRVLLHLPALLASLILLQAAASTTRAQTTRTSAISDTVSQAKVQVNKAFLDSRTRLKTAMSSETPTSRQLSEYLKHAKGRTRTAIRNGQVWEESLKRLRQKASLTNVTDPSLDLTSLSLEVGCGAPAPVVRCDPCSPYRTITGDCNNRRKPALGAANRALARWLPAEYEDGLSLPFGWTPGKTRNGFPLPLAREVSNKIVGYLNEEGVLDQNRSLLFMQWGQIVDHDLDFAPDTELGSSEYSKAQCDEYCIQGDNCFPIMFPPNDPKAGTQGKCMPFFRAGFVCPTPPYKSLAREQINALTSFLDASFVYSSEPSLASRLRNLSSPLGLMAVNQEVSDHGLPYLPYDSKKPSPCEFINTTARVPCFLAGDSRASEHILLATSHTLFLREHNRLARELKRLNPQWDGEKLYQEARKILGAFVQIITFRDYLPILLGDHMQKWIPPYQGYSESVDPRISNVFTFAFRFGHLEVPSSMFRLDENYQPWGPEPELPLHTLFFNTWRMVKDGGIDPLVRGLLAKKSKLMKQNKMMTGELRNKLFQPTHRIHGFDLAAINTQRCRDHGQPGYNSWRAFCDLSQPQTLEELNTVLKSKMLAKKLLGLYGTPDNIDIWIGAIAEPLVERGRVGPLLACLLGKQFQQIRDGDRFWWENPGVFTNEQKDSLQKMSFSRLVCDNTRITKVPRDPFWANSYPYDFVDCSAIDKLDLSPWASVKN

[6] = Protein binding in human plasma; format: ADME, cell-free; details: read-out: PPB (converted)
[7] = Protein binding in mouse plasma; format: ADME, cell-free; details: read-out: PPB (converted)
[8] = Cmax in mouse at 3 mg/kg, po; format: ADME, organism-based; design: dose 3 mg/kg, route oral; details: in vivo
Cytochrome P450 3A4 = Cytochrome P450 3A4 (Homo sapiens, UniProt P08684); test: Inhibition of CYP3A4 (unknown origin); format: ADME
Sequence of Cytochrome P450 3A4 (P08684 whole entry): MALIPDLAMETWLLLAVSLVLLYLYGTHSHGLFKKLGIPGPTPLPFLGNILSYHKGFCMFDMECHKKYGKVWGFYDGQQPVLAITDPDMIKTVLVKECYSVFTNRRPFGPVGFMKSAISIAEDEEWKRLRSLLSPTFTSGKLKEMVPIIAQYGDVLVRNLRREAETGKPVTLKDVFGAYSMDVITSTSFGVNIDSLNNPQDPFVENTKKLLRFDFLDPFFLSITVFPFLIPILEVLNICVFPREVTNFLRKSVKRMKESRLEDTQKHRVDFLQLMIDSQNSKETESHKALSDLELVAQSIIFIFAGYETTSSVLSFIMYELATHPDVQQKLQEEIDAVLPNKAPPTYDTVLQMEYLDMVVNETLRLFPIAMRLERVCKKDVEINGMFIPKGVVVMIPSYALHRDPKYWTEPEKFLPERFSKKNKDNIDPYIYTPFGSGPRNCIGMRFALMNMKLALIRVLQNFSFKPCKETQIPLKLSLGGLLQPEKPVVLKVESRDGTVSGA

Mus musculus [9] = test: (§1) In vivo inhibition of PMA-stimulated MPO in human MPO transgenic mouse model of acute inflammation assessed as reduction in hypochlorous acid production in blood administered orally 20 mins prior to PMA stimulation and measured after 2 mins by luminol chemiluminescence assay; format: functional, organism-based
Outline: (§2)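 Mice were dosed with test compound, then given PMA 20 minutes later to stimulate MPO through neutrophil degranulation. After 2 minutes, blood samples were treated with luminol. Chemiluminescence was read as MPO-dependent hypochlorous acid production.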

Mus musculus [10] = test: In vivo inhibition of […] in mouse model of acute inflammation at 10 to 30 mg/kg, po; format: functional, organism-based
Mus musculus [11] = test: as §1, with “blood at 10 mg/kg, po” for “blood”, “administered” for “administered orally”, “assay relative to control” for “assay”; format: functional; outline: as §2
Mus musculus [12] = test: as §1, with “blood at 30 mg/kg, po” for “blood”, “administered” for “administered orally”, “assay relative to control” for “assay”; format: functional; outline: as §2
[13] = Plasma concentration in human MPO transgenic mouse model of PMA-induced acute inflammation at 10 mg/kg, po; format: ADME, organism-based; details: in vivo
[14] = Plasma concentration in human MPO transgenic mouse model of PMA-induced acute inflammation at 30 mg/kg, po; format: ADME, organism-based; details: in vivo

Compound: Cc1c(COc2cc(N)nc3[nH]nnc23)cccc1-c1cccc(F)c1
IC50 (Myeloperoxidase [1]): 23 nM

Compound: Nc1cc(OCc2cccc(-c3cccc(F)c3)c2)c2nn[nH]c2n1
IC50 (Myeloperoxidase [1]): 21 nM

Compound: Nc1cc(OCc2nn(-c3ccccc3)nc2C(F)F)c2nn[nH]c2n1
IC50 (Myeloperoxidase [1]): 12 nM

Compound: CS(=O)(=O)c1ccccc1COc1cc(N)nc2[nH]nnc12
IC50 (Myeloperoxidase [1]): 720 nM

Compound: Cn1cc(-c2cccc(COc3cc(N)nc4[nH]nnc34)c2)cn1
IC50 (Myeloperoxidase [1]): 78 nM

Compound: Cc1nn(-c2ccccc2)nc1COc1cc(N)nc2[nH]nnc12
IC50 (Myeloperoxidase [1]): 27 nM | IC50 (Cytochrome P450 3A4): 370 nM

Compound: Nc1cc(OCc2ccccc2-n2cccn2)c2nn[nH]c2n1
IC50 (Myeloperoxidase [1]): 26 nM

Compound: Nc1cc(OCc2cn(-c3ccccc3)nn2)c2nn[nH]c2n1
IC50 (Myeloperoxidase [1]): 400 nM

Compound: Nc1cc(OCc2cccc(Cl)c2)c2nn[nH]c2n1
IC50 (Myeloperoxidase [1]): 21 nM

Compound: Cc1c(COc2cc(N)nc3[nH]nnc23)cccc1-c1ccn(C)n1
IC50 (Myeloperoxidase [1]): 26 nM | IC50 (Cytochrome P450 3A4): 1500 nM

Compound: Nc1cc(OCc2cc(-c3cccc(F)c3)ccc2Cl)c2nn[nH]c2n1
IC50 (Myeloperoxidase [1]): 24 nM | IC50 (Cytochrome P450 3A4): 60 nM

Compound: Nc1cc(OCc2c(Cl)cccc2Cl)c2nn[nH]c2n1
IC50 (Myeloperoxidase [1]): 6.7 nM

Compound: Nc1cc(OCc2ncc(-c3ccccc3)o2)c2nn[nH]c2n1
IC50 (Myeloperoxidase [1]): 290 nM

Compound: Nc1cc(SCc2c(Cl)cccc2Cl)c2nn[nH]c2n1
IC50 (Myeloperoxidase [1]): 4.6 nM

Compound: Nc1cc(SCc2nn(-c3ccccc3)nc2C(F)F)c2nn[nH]c2n1
IC50 (Myeloperoxidase [1]): 8.5 nM

Compound: Nc1cc(OCc2nn(-c3ccccc3)nc2CO)c2nn[nH]c2n1
IC50 (Myeloperoxidase [1]): 250 nM

Now from value to compound, other results behind:

IC50 (Myeloperoxidase [1]): 30 nM
Compound: Nc1cc(OCc2ccccc2F)c2nn[nH]c2n1

IC50 (Myeloperoxidase [1]): 160 nM
Compound: Nc1cc(OCc2cccc(-c3ccccc3F)c2)c2nn[nH]c2n1

IC50 (Myeloperoxidase [2]): 110 to 190 nM | half-life [3]: 2.8 h | AUC at 8 h [4]: 22 µM·h | inhibition (INH) [5]: Active | IC50 (Eosinophil peroxidase): 17 nM | IC50 (Thyroid peroxidase): 42000 nM | IC50 (Lactoperoxidase): > 100000 nM | fraction unbound [6]: 0.006 | fraction unbound [7]: 0.127 | Cmax [8]: 31 µM
Compound: Nc1nc(OCc2ccccc2)c2[nH]nnc2n1

IC50 (Myeloperoxidase [2]): 6.8 nM | IC50 (Myeloperoxidase [1]): 8.7 nM | AUC at 8 h [4]: 18 µM·h | IC50 (Eosinophil peroxidase): 22 nM | IC50 (Thyroid peroxidase): 4000 nM | IC50 (Lactoperoxidase): > 8000 nM | fraction unbound [6]: 0.02 | fraction unbound [7]: 0.192 | Cmax [8]: 17 µM | concentration [13]: 21 µM | concentration [14]: 70 µM
Compound: Nc1cc(SCc2ccccc2F)c2nn[nH]c2n1
inhibition (Mus musculus [9]): Dose-dependent effect | inhibition (Mus musculus [10]): Active | inhibition in vivo at 10 mg/kg (Mus musculus [11]): 50% | inhibition in vivo at 30 mg/kg (Mus musculus [12]): 74%

IC50 (Myeloperoxidase [1]): 26 nM
Compound: Nc1cc(OCc2ccccc2Cl)c2nn[nH]c2n1

IC50 (Myeloperoxidase [1]): 26 nM
Compound: Nc1cc(OCc2ccc(Cl)cc2)c2nn[nH]c2n1

IC50 (Myeloperoxidase [1]): 21 nM
Compound: Cn1ccc(-c2cccc(COc3cc(N)nc4[nH]nnc34)c2)n1

IC50 (Myeloperoxidase [2]): 50 nM | IC50 (Myeloperoxidase [1]): 36 nM | half-life [3]: > 100 h | AUC at 8 h [4]: 11 µM·h | inhibition (INH) [5]: Active
Compound: Nc1cc(OCc2ccccc2)c2nn[nH]c2n1

— ChEMBL document CHEMBL4325921, “Potent Triazolopyridine Myeloperoxidase Inhibitors” (ACS Med Chem Lett, 2018)
